Reference: ChEMBL document CHEMBL2346503, “Synthesis and evaluation of novel (18)F-labeled spirocyclic piperidine derivatives as σ1 receptor ligands for positron emission tomography imaging” (J Med Chem, 2013)

Experiments:
Rattus norvegicus = organism: Rattus norvegicus; experiment: Selectivity ratio of Ki for rat liver sigma2 receptor to rat brain sigma1 receptor
Procedure, shortened: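 Competition binding used rat brain homogenates for σ1 with (+)-[³H]pentazocine. Rat liver homogenates were used for σ2 with [³H]DTG, in the presence of 10 μM dextrallorphan to mask σ1 sites. Ki values are means ± SD of three experiments, each in triplicate. Selectivity is Ki(σ2)/Ki(σ1).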

[1] = target: Sigma non-opioid intracellular receptor 1 (Rattus norvegicus, UniProt Q9R0C9); experiment: Displacement of (+)-[3H]pentazocine from rat brain sigma1 receptor by competitive binding assay
[2] = Displacement of [3H]-1,3-di-o-tolylguanidine from rat liver sigma2 receptor by competitive binding assay
Procedure, shortened: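 Rat liver homogenate as the σ2 source, with [3H]DTG as radioligand plus 10 μM dextrallorphan to mask σ1 sites, in a competition format. Ki values are mean ± SD of three experiments, each run in triplicate.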

[3] = Binding affinity to sigma2 receptor (unknown origin); set-up: species or system Homo sapiens
[4] = target: T1, Sigma non-opioid intracellular receptor 1 (Homo sapiens, UniProt Q99720); experiment: Binding affinity to sigma1 receptor (unknown origin)
Procedure, shortened: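 Radioligand competition binding on rat brain homogenates using (+)-[³H]pentazocine as the competing radioligand. Ki values are means ± SD of three experiments, each performed in triplicate.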

[5] = target: T1, Sigma non-opioid intracellular receptor 1; experiment: Binding affinity to human brain sigma1 receptor
Brain [6] = experiment: Biodistribution in mouse brain after 60 mins in presence of haloperidol relative to control; type: ADME, organism-based; details: in vivo, 1 h
Procedure, shortened: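 Male ICR mice (n = 5 per group) got saline (0.1 mL) or haloperidol (0.1 mL, 1.0 mg/kg) via tail vein 5 min before iv [18F]tracer (370 kBq, 0.1 mL, saline). Killed by decapitation at 60 min. Brain was weighed and gamma-counted with decay correction, giving %ID/g against diluted injectate. Control vs blocking compared by two-tailed independent Student's t test.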

Brain [7] = experiment: Biodistribution in mouse brain after 5 mins by PET imaging analysis; type: ADME, organism-based; details: in vivo
[8] = Ratio of drug uptake from […] mouse brain to blood after 120 mins; type: ADME, tissue-based; details: brain and blood
Procedure, shortened: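 Male ICR mice (n = 5 per time point) received [18F]tracer (370 kBq, 0.1 mL saline) iv and were decapitated at 2, 30, 60 and 120 min. Brain and blood were weighed and gamma-counted, decay-corrected and expressed as %ID/g against diluted injectate. The brain/blood ratio was taken from these %ID/g values.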

[9] = target: 3-beta-hydroxysteroid-Delta(8),Delta(7)-isomerase (Homo sapiens, UniProt Q15125); experiment: Binding affinity to EBP (unknown origin)
Homo sapiens = organism: Homo sapiens; experiment: Selectivity ratio of Ki for human sigma2 receptor to human sigma1 receptor
Liver = experiment: Metabolic stability in ICR mouse liver assessed as retention time at 18.5 MBq, iv by HPLC analysis; type: ADME, organism-based; details: in vivo
Procedure, shortened: (§1)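 Male ICR mice given radiotracer iv (18.5 MBq, 0.2 mL), killed at 30 min. Brain and liver were homogenized in ice-cold PBS (0.01 M, pH 7.4) and extracted with ice-cold MeCN. Supernatants were filtered, concentrated and analysed by radio-HPLC on a C18 column, acetonitrile/water with 0.1% TFA (45:55), 1 mL/min.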

[10] = Metabolic stability in ICR mouse liver at 18.5 MBq, iv after 30 mins by HPLC analysis; type: ADME, organism-based; details: read-out: Stability; procedure, shortened: as §1
Brain [11] = experiment: Metabolic stability in ICR mouse brain at 18.5 MBq, iv after 30 mins by HPLC analysis; type: ADME, organism-based; details: in vivo, 0.5 h; procedure, shortened: as §1
Liver microsomes [12] = experiment: Metabolic stability in rat liver microsomes assessed as retention time by UPLC-MS analysis in presence of beta-NADP; type: ADME, Microsome
Procedure, shortened: (§2)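 Rat liver microsomes (2 mg protein/mL) with 100 μM compound and an NADPH-generating system (2 mM β-NADPH, 20 mM glucose 6-phosphate, 2 U G6PDH, 12 mM MgCl₂) in 0.05 M Tris-HCl pH 7.4. Preincubated 3 min, then run 30 min at 37 °C and stopped with ice-cold methanol. Supernatant analysed by UPLC-ESI(+)-MS against compound-free blanks.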

Brain [13] = experiment: Biodistribution in iv dosed CD1 mouse brain after 15 mins by PET imaging analysis; type: ADME, organism-based; details: in vivo, 0.25 h
[14] = Lipophilicity, log D of the compound at pH 7.4; type: physicochemical; details: buffer
Procedure, shortened: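 Shake flask: radiotracer (370 kBq) in 3 mL 1-octanol plus 3 mL 0.05 M sodium phosphate buffer pH 7.4, vortexed 3 min at room temperature, then centrifuged. Both phases were gamma-counted and log D = log(cpm/mL octanol ÷ cpm/mL buffer). The octanol layer was repartitioned until values were consistent. Triplicate, repeated three times.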

[15] = target: Vesicular acetylcholine transporter (Rattus norvegicus, UniProt Q62666); experiment: Displacement of (-)-[3H]-vesamicol from rat VAChT transfected in rat PC12 cells after 120 mins by competitive binding assay; type: cell-based, PC-12
Procedure, shortened: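 Membrane homogenates from PC12 cells stably expressing rat VAChT, with 1 nM (−)-[3H]vesamicol, test ligand at 10⁻¹¹–10⁻⁵ M, in 50 mM Tris-HCl pH 7.4, 120 min at room temperature. Nonspecific binding was defined with 10 μM (−)-vesamicol. Ki from Cheng–Prusoff; mean of two experiments, each in triplicate.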

Liver microsomes [16] = experiment: Metabolic stability in rat liver microsomes assessed as retention time at 100 uM by UPLC-MS analysis in presence of beta-NADPH; type: ADME, Microsome; procedure, shortened: as §2
[17] = Ratio of drug uptake from mouse brain to blood after 30 mins; type: ADME, tissue-based; details: brain and blood
Procedure, shortened: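 Male ICR mice (n = 5 per time point) received an intravenous saline solution of the radiotracer (370 kBq, 0.1 mL). They were decapitated at 2, 30, 60 and 120 min. Brain, blood and other organs were weighed and γ-counted against diluted injectate aliquots, decay-corrected, and expressed as %ID/g of wet tissue (mean, SD). The brain/blood ratio is given at each time.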

Brain [18] = experiment: Biodistribution in iv dosed CD1 mouse brain after 30 mins in presence of haloperidol relative to control; type: ADME, organism-based; details: in vivo, 0.5 h

T1 sequence (Q99720 whole entry): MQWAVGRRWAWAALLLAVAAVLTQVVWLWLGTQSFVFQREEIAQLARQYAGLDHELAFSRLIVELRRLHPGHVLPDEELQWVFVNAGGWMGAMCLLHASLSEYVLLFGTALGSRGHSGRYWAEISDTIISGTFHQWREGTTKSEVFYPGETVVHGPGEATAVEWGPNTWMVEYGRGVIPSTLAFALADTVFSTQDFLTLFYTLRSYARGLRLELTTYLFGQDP
Sequence of Sigma non-opioid intracellular receptor 1 (Rattus norvegicus, UniProt Q9R0C9) (Q9R0C9 whole entry): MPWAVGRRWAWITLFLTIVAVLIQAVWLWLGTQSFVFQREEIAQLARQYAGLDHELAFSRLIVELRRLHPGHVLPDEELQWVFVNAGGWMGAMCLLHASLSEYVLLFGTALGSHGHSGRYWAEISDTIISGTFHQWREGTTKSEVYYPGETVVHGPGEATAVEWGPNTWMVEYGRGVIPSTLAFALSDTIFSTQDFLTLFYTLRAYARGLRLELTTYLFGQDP
Sequence of 3-beta-hydroxysteroid-Delta(8),Delta(7)-isomerase (Q15125 whole entry): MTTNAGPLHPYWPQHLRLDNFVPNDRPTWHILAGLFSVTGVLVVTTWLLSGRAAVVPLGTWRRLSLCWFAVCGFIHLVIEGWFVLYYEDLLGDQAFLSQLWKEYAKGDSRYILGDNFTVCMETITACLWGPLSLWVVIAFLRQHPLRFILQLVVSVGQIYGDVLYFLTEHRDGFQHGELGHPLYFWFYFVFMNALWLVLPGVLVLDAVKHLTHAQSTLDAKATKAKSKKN
Sequence of Vesicular acetylcholine transporter (Q62666 whole entry): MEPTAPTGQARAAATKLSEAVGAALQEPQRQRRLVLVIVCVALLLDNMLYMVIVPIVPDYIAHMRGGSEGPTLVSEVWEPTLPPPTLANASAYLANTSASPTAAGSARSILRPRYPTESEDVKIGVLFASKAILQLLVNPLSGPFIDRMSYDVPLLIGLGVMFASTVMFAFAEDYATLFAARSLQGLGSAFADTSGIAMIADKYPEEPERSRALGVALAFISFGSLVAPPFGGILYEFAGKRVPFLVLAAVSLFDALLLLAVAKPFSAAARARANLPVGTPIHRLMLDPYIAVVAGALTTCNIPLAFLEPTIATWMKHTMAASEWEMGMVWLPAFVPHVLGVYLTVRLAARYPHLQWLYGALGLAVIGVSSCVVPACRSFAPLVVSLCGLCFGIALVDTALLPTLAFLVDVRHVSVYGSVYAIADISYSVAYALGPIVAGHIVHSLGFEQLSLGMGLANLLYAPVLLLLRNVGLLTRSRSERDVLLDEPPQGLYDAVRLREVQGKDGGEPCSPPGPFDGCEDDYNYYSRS

Row | Ratio Ki (Rattus norvegicus) | Ki [1] [nM] | Ki [2] [nM] | SMILES | also measured
1 | 16 | 52.9 | 860 | FCCOCCOc1ccc(CN2CCC3(CC2)OCc2ccccc23)cc1 | 
2 | 123 | 2.75 | 340 | Ic1ccc(CN2CCC3(CC2)OCc2ccccc23)cc1 | Ki [3]: 340 nM; Ki [4]: 2.75 nM
3 | 162 | 1.7 | 276 | COc1ccc(CN2CCC3(CC2)OCc2ccccc23)cc1 | 
4 |  |  |  | N#Cc1ccc(OCC2CCN(CCC[18F])CC2)cc1 | Ki [5]: 4.3 nM
5 |  |  | 20.7 | O=C(CCCN1CCC(O)(c2ccc(Cl)cc2)CC1)c1ccc(F)cc1 [HALOPERIDOL] | 
6 |  |  |  | [18F]CCC1OC2(CCN(Cc3ccccc3)CC2)c2ccccc21 (centres undefined) | Drug uptake (Brain [6]): 62%; Drug uptake (Brain [7]): 3.88 % ID/g; Kp at 2 h [8]: 18.8
7 | 142 | 2.3 | 327 | FCCOc1ccc(CN2CCC3(CC2)OCc2ccccc23)cn1 | 
8 |  |  |  | N#Cc1ccc(OCC2CCN(C/C=C/[123I])CC2)cc1 | Ki [5]: 0.67 nM
9 |  |  |  | COc1ccc(CCN2CCN(CCCc3ccccc3)CC2)cc1OC [[11C]SA4503] | Ki [9]: 1.72 nM
10 |  |  |  | N#Cc1ccc(OCC2CCN(CCCF)CC2)cc1 | Ratio Ki (Homo sapiens; tested as the 18F-labelled form): 33
11 |  |  |  | N#Cc1ccc(OCC2CCN(C/C=C/I)CC2)cc1 | Ratio Ki (Homo sapiens; tested as the 123I-labelled form): 58
12 |  |  |  | OCc1ccccc1C1(O)CCN(Cc2ccc(OCC[18F])cc2)CC1 | Retention_time (Liver): 4.68 min; remaining at 0.5 h [10]: 26.9%; Stability (Brain [11]): Unstable
13 | 16 | 37.5 | 592 | FCCOCCOCCOc1ccc(CN2CCC3(CC2)OCc2ccccc23)cc1 | 
14 |  |  |  | OCc1ccccc1C1(O)CCN(Cc2ccc(OCCF)cc2)CC1 | Retention_time (Liver microsomes [12]): 1.42 min
15 |  |  |  | [125I]c1ccc(CN2CCC3(CC2)OCc2ccccc23)cc1 | Drug uptake (Brain [13]): 5.28 % ID/g; logD [14]: 3.06
16 | 350 | 0.79 | 277 | FCCOc1ccc(CN2CCC3(CC2)OCc2ccccc23)cc1 | Ki [15]: 631 nM; Retention_time (Liver microsomes [16]): 1.82 min
17 | 182 | 0.58 | 106 | Fc1ccc(CN2CCC3(CC2)OCc2ccccc23)cc1 | 
18 |  |  |  | COc1cc(CCN2CCN(CCCc3ccccc3)CC2)ccc1O[11CH3] | Kp at 0.5 h [17]: 11.6; Drug uptake (Brain [18]): 60%; Drug uptake (Brain [7]): 3.61 % ID/g
19 |  |  |  | Oc1ccc(CN2CCC3(CC2)OCc2ccccc23)cc1 | Retention_time (Liver microsomes [12]): 1.74 min
